ChEMBL document CHEMBL3351600, “Sulfur, selenium and tellurium pseudopeptides: synthesis and biological evaluation” (Bioorg Med Chem, 2014)

How the values were obtained:
[1] = tested on: T47D; test: Growth inhibition of human T47D cells after 48 hrs; assay type: functional
Method in brief: (§1)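 Run by the NCI 58-cell-line screen under its standard cytotoxicity protocol. Compounds were first tested at a single dose, then at five doses. Cells were exposed to compound for 48 h.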

[2] = Growth inhibition of human OVCAR4 cells after 48 hrs; assay type: functional; settings: OVCAR-4, 48 h
Method in brief: (§2)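 NCI-60 human tumour cell line panel screen run at the US National Cancer Institute under its standard cytotoxicity protocol. It covers leukaemia, NSCLC, colon, CNS, melanoma, ovarian, renal, prostate and breast lines. An initial single-dose test was followed by five-dose testing with 48 h compound exposure.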

[3] = tested on: SNB-19; test: Growth inhibition of human SNB19 cells after 48 hrs; assay type: functional; settings: SNB-19, 48 h; method in brief: as §1
[4] = Growth inhibition of human BT549 cells after 48 hrs; assay type: functional; settings: BT-549, 48 h; method in brief: as §2
[5] = tested on: SF-268; test: Growth inhibition of human SF268 cells after 48 hrs; assay type: functional; settings: SF-268, 48 h; method in brief: as §2
[6] = tested on: A498; test: Growth inhibition of human A498 cells after 48 hrs; assay type: functional; settings: A498, 48 h; method in brief: as §2
[7] = Growth inhibition of human HCT116 cells after 48 hrs; assay type: functional; settings: HCT-116, 48 h; method in brief: as §2
[8] = Growth inhibition of human RPMI8226 cells after 48 hrs; assay type: functional; settings: RPMI-8226, 48 h; method in brief: as §2
[9] = Growth inhibition of human HOP92 cells after 48 hrs; assay type: functional; settings: HOP-92, 48 h; method in brief: as §2
[10] = tested on: HT-29; test: Growth inhibition of human HT-29 cells after 48 hrs; assay type: functional; settings: HT-29, 48 h; method in brief: as §2
[11] = Lipophilicity, log K of the compound by HPLC analysis
[12] = tested on: Aspergillus niger; test: Antimicrobial activity against Aspergillus niger assessed as inhibition at 20 ug/6 mm disk after 1 to 2 days by agar diffusion assay; assay type: functional
Method in brief: (§3)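 Standard agar diffusion: 6-mm paper disks loaded with 20 µg of compound were placed on inoculated plates. Inhibition-zone diameter (mm) was read after 1 and 2 days of growth.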

[13] = tested on: Saccharomyces cerevisiae; test: Antimicrobial activity against Saccharomyces cerevisiae assessed as inhibition at 20 ug/6 mm disk after 1 to 2 days by agar diffusion assay; assay type: functional; method in brief: as §3
[14] = tested on: NCI-H522; test: Growth inhibition of human NCI-H522 cells after 48 hrs; assay type: functional; settings: NCI-H522, 48 h; method in brief: as §2
[15] = Growth inhibition of human MOLT4 cells after 48 hrs; assay type: functional; settings: MOLT-4, 48 h; method in brief: as §2
[16] = tested on: HL-60(TB); test: Growth inhibition of human HL-60(TB) cells after 48 hrs; assay type: functional; settings: HL-60, 48 h; method in brief: as §2
[17] = Growth inhibition of human UACC62 cells after 48 hrs; assay type: functional; settings: UACC-62, 48 h; method in brief: as §1
[18] = tested on: SK-MEL-2; test: Growth inhibition of human SK-MEL-2 cells after 48 hrs; assay type: functional; settings: SK-MEL-2, 48 h; method in brief: as §2
[19] = Growth inhibition of human OVCAR8 cells after 48 hrs; assay type: functional; settings: OVCAR-8, 48 h; method in brief: as §2
[20] = tested on: A549; test: Growth inhibition of human A549/ATCC cells after 48 hrs; assay type: functional; settings: A549, 48 h; method in brief: as §2
[21] = tested on: Staphylococcus aureus; test: Antimicrobial activity against Staphylococcus aureus assessed as inhibition at 20 ug/6 mm disk after 1 to 2 days by agar diffusion assay; assay type: functional; method in brief: as §3
[22] = Growth inhibition of human UO31 cells after 48 hrs; assay type: functional; settings: UO-31, 48 h; method in brief: as §1
[23] = tested on: K562; test: Growth inhibition of human K562 cells after 48 hrs; assay type: functional; settings: K562, 48 h; method in brief: as §2
[24] = tested on: A-431; test: Cytotoxicity against human A431 cells assessed as cell viability after 24 hrs incubation by MTT assay; assay type: functional, cell-based; settings: A-431, 24 h
Method in brief: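 Cell lines came from DSMZ; primary human fibroblasts served as non-cancer controls. Cells were grown in medium with 10% FCS, seeded at 50,000 cells/ml, and grown 2 days at 37 °C, 10% CO2. Serial dilutions were then added for 24 h. MTT (final 0.5 mg/ml) was added for 2 h. Formazan was pelleted, PBS-washed, dissolved in isopropanol/0.4% HCl and read at 590 nm. Two parallel experiments were run. IC50 was taken as the concentration giving 50% of untreated-control absorbance.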

[25] = tested on: SNB-75; test: Growth inhibition of human SNB75 cells after 48 hrs; assay type: functional; settings: SNB-75, 48 h; method in brief: as §1
[26] = tested on: SK-MEL-5; test: Growth inhibition of human SK-MEL-5 cells after 48 hrs; assay type: functional; settings: SK-MEL-5, 48 h; method in brief: as §1
[27] = tested on: NCI-H23; test: Growth inhibition of human NCI-H23 cells after 48 hrs; assay type: functional; settings: NCI-H23, 48 h; method in brief: as §2
[28] = tested on: MDA-MB-435; test: Growth inhibition of human MDA-MB-435 cells after 48 hrs; assay type: functional; settings: MDA-MB-435, 48 h; method in brief: as §2
[29] = Growth inhibition of human LOXIMVI cells after 48 hrs; assay type: functional; settings: LOX IMVI; method in brief: as §2
[30] = tested on: Micrococcus luteus; test: Antimicrobial activity against Micrococcus luteus assessed as inhibition at 20 ug/6 mm disk after 1 to 2 days by agar diffusion assay; assay type: functional; method in brief: as §3
[31] = tested on: SK-OV-3; test: Growth inhibition of human SKOV3 cells after 48 hrs; assay type: functional; settings: SK-OV-3, 48 h; method in brief: as §1
[32] = read-out: pLC50 (the source's name) (converted)

`COc1ccc(N(CC(=O)NCCC[Te]c2ccccc2)C(=O)c2ccccc2)cc1` showed a GI50 [1] of 3.39 µM, an LC50 [1] of over 100 µM and a TGI ([1]; read-out: pTGI (converted)) of 21.4 µM. For the same molecule, the GI50 [2] was 12 µM, the LC50 [2] was 53.7 µM and the TGI ([2]; read-out: pTGI (converted)) was 25.1 µM. It also gave a Retention_time of 0.89 min, a GI50 [3] of 4.07 µM and a CC50 [3, 32] of over 100 µM. The TGI ([3]; read-out: pTGI (converted)) was 58.9 µM, the GI50 [4] was 2.4 µM and the LC50 (concentration killing 50% of cells) [4] was over 100 µM. The TGI ([4]; read-out: pTGI (converted)) was 8.71 µM, the GI50 [5] was 3.16 µM and the CC50 [5, 32] was 66.1 µM. It also gave a TGI ([5]; read-out: pTGI (converted)) of 10.7 µM, a GI50 [6] of 2.19 µM and an LC50 [6] of 25.1 µM. It also gave a TGI ([6]; read-out: pTGI (converted)) of 5.37 µM, a GI50 [7] of 2.57 µM and a CC50 [7, 32] of 44.7 µM. The TGI ([7]; read-out: pTGI (converted)) was 10.2 µM, the GI50 [8] was 3.16 µM and the CC50 [8, 32] was over 100 µM. For the same molecule, the TGI ([8]; read-out: pTGI (converted)) was 19.1 µM, the GI50 [9] was 4.07 µM and the CC50 [9, 32] was 69.2 µM. For the same molecule, the TGI ([9]; read-out: pTGI (converted)) was 10 µM, the GI50 [10] was 3.8 µM and the CC50 [10, 32] was over 100 µM. The TGI ([10]; read-out: pTGI (converted)) was over 100 µM, the “log K” value [11] was -0.65 and the “diameter of the inhibition zone (DIZ)” value [12] was 10 mm. For the same molecule, the “diameter of the inhibition zone (DIZ)” value [13] was 0 mm, the GI50 [14] was 3.09 µM and the CC50 [14, 32] was 53.7 µM. The TGI ([14]; read-out: pTGI (converted)) was 8.71 µM, the GI50 [15] was 3.55 µM and the CC50 [15, 32] was over 100 µM. It also gave a TGI ([15]; read-out: pTGI (converted)) of 16.6 µM, a GI50 [16] of 2.14 µM and a CC50 [16, 32] of over 100 µM. For the same molecule, the TGI ([16]; read-out: pTGI (converted)) was 5.75 µM, the GI50 [17] was 2.51 µM and the CC50 [17, 32] was 43.7 µM. It also gave a TGI ([17]; read-out: pTGI (converted)) of 7.59 µM, a GI50 [18] of 4.17 µM and a CC50 [18, 32] of over 100 µM. The TGI ([18]; read-out: pTGI (converted)) was 15.1 µM, the GI50 [19] was 3.02 µM and the LC50 [19] was over 100 µM. For the same molecule, the TGI ([19]; read-out: pTGI (converted)) was 8.13 µM, the GI50 [20] was 0.38 µM and the CC50 [20, 32] was 17.8 µM. The TGI ([20]; read-out: pTGI (converted)) was 2.14 µM, the “diameter of the inhibition zone (DIZ)” value [21] was 12 mm and the GI50 [22] was 2.75 µM. For the same molecule, the LC50 [22] was 95.5 µM, the TGI ([22]; read-out: pTGI (converted)) was 11 µM and the GI50 [23] was 5.13 µM. The CC50 [23, 32] was over 100 µM, the TGI ([23]; read-out: pTGI (converted)) was over 100 µM and the IC50 [24] was 5 µM. For the same molecule, the GI50 [25] was 2.57 µM, the CC50 [25, 32] was 39.8 µM and the TGI ([25]; read-out: pTGI (converted)) was 9.55 µM. The GI50 [26] was 2.4 µM, the CC50 [26, 32] was 24.5 µM and the TGI ([26]; read-out: pTGI (converted)) was 6.03 µM. The GI50 [27] was 3.16 µM, the CC50 [27, 32] was over 100 µM and the TGI ([27]; read-out: pTGI (converted)) was 9.33 µM. The GI50 [28] was 8.13 µM, the CC50 [28, 32] was over 100 µM and the TGI ([28]; read-out: pTGI (converted)) was 30.2 µM. It also gave a GI50 [29] of 3.72 µM, an LC50 [29] of 100 µM and a TGI ([29]; read-out: pTGI (converted)) of 14.1 µM. For the same molecule, the “diameter of the inhibition zone (DIZ)” value [30] was 13 mm, the GI50 [31] was 2.57 µM and the CC50 [31, 32] was 35.5 µM. It also gave a TGI ([31]; read-out: pTGI (converted)) of 6.03 µM.
